Measured values: ChEMBL document CHEMBL4002622, “A tetramic acid derivative with protein tyrosine phosphatase 1B inhibitory activity and a new nortriterpene glycoside from the Indonesian marine sponge Petrosia sp” (Bioorg Med Chem Lett, 2017)
Active and inactive are the calls of the source. No cut-off for these calls is given here.

How the values were obtained:
[1] = target: T1, Tyrosine-protein phosphatase non-receptor type 1 (Homo sapiens) (UniProt P18031); test: Inhibition of PTP1B (unknown origin) at 15.2 to 16 uM using pNPP as substrate preincubated for 10 mins followed by substrate addition measured after 30 mins
T1 sequence (whole entry): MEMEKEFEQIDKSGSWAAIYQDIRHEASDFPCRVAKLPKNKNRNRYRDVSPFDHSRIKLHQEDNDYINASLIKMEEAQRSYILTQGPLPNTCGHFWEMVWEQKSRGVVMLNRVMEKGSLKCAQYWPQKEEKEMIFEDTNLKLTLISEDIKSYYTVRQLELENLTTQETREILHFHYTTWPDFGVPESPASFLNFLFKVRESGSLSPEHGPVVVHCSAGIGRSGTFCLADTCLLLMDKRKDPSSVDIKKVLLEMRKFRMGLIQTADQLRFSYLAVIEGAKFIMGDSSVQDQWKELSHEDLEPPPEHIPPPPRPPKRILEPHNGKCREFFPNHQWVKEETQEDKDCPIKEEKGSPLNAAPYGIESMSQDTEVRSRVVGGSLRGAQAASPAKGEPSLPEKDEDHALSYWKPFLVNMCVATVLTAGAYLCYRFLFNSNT
How it was run: (§1)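 Enzyme (0.5 μg/mL stock) in 50 mM citrate pH 6.0, 0.1 M NaCl, 1 mM DTT, 1 mM EDTA; sample added in CH3OH, preincubated 10 min at 37 °C. pNPP (4.0 mM stock) started reaction, 30 min at 37 °C, stopped with 10 M NaOH; p-nitrophenol read at 405 nm. Inhibition (%) = [1 − (sample − blank)/(control − blank)] × 100; oleanolic acid positive control.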

[2] = system: Huh-7; test: Cytotoxicity against human HuH7 cells assessed as decrease in cell viability after 72 hrs by WST1 assay; format: functional, cell-based
How it was run: (§2)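 Seeded 1×10^4 cells per well, cultured overnight, then exposed to compound for 72 h; controls got 0.1% EtOH. Medium with WST-1 (0.5 mM WST-1, 0.02 mM 1-PMS) added, 60 min at 37 °C, absorbance 438 nm (reference 620 nm). Viability = treated absorbance/control absorbance × 100 (%).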

[3] = system: A549; test: Cytotoxicity against human A549 cells assessed as decrease in cell viability after 72 hrs by WST1 assay; format: functional, cell-based; how it was run: as §2
[4] = target: T2, Tyrosine-protein phosphatase non-receptor type 1 (Homo sapiens, UniProt P18031); test: Inhibition of PTP1B (unknown origin) using pNPP as substrate preincubated for 10 mins followed by substrate addition measured after 30 mins; how it was run: as §1
T2 sequence (P18031 whole entry): T1 sequence (whole entry)

Row | inhibition [1] | IC50 [4] [µM] | SMILES | Activity [2] | Activity [3]
1 | inactive |  | CC(=O)C[C@@H](C)[C@H]1CC[C@H]2C3=C(CC[C@]12C)[C@@]1(C)CC[C@H](O[C@@H]2OC[C@@H](O[C@@H]4O[C@H](CO)[C@H](O)[C@H](O)[C@H]4NC(C)=O)[C@H](O)[C@H]2O[C@@H]2O[C@H](CO[C@@H]4O[C@H](CO)[C@@H](O)[C@H](O)[C@H]4O[C@@H]4O[C@H](CO)[C@@H](O)[C@H](O)[C@H]4O)[C@@H](O)[C@H](O)[C@H]2NC(C)=O)C(C)(C)[C@@H]1CC3 | inactive | inactive
2 | inactive |  | CC(=O)N[C@H]1[C@H](O[C@@H]2CO[C@@H](O[C@H]3CC[C@@]4(C)[C@@H](CCC5=C6[C@@H](O)C[C@H]([C@H](C)CC(=O)C=C(C)C)[C@@]6(C)CC[C@@]54O)C3(C)C)[C@H](O[C@@H]3O[C@H](CO[C@@H]4O[C@H](CO)[C@@H](O)[C@H](O)[C@H]4O[C@@H]4O[C@H](CO)[C@@H](O)[C@H](O)[C@H]4O)[C@@H](O)[C@H](O)[C@H]3NC(C)=O)[C@H]2O)O[C@H](CO)[C@H](O)[C@@H]1O | inactive | inactive
3 | inactive |  | CC(=O)N[C@H]1[C@H](O[C@@H]2CO[C@@H](O[C@H]3CC[C@]4(C)C5=C(CC[C@H]4C3(C)C)[C@@H]3CC[C@H]([C@H](C)CC(=O)C=C(C)C)[C@@]3(C)CC5)[C@H](O[C@@H]3O[C@H](CO[C@@H]4O[C@H](CO)[C@@H](O)[C@H](O)[C@H]4O[C@@H]4O[C@H](CO)[C@@H](O)[C@H](O)[C@H]4O)[C@@H](O)[C@H](O)[C@H]3NC(C)=O)[C@H]2O)O[C@H](CO)[C@H](O)[C@@H]1O | inactive | inactive
4 | inactive |  | CC(=O)N[C@H]1[C@H](O[C@@H]2CO[C@@H](O[C@H]3CC[C@]4(C)C5=C(CC[C@H]4C3(C)C)[C@@H]3CC[C@H]([C@H](C)CC(=O)CC(C)(C)O)[C@@]3(C)CC5)[C@H](O[C@@H]3O[C@H](CO[C@@H]4O[C@H](CO)[C@@H](O)[C@H](O)[C@H]4O[C@@H]4O[C@H](CO)[C@@H](O)[C@H](O)[C@H]4O)[C@@H](O)[C@H](O)[C@H]3NC(C)=O)[C@H]2O)O[C@H](CO)[C@H](O)[C@@H]1O | inactive | inactive
5 |  | 14.6 | CCCCCCCC(C)CCC/C(O)=C1\C(=O)C(C)N(C)C1=O (stereo not drawn) [MELOPHLIN C] |  | 
